≈ marks a conversion by molar mass, not a printed value.
Columns and labels:
[1] = Selectivity index, ratio of GI50 for human THP1 cells to MIC90 for Mycobacterium bovis BCG ATCC 35743 active stage; assay type: toxicity, cell-based, THP-1; details: read-out: Selectivity Index
In short: (§1)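 Cytotoxicity was measured on human MCF-7, HCT116 and THP-1 cells by MTT assay, with paclitaxel as reference. GI50 is the concentration inhibiting 50% of cell growth. The selectivity index is GI50 for the given cell line divided by MIC90 for the given mycobacterial strain and stage.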

[2] = Antitubercular activity against Mycobacterium tuberculosis H37Ra ATCC 25177 dormant stage infected in human THP1 cells measured on day 12 by nitrate reductase assay; assay type: functional, THP-1; details: ATCC 25177, 288 h
[3] = Antitubercular activity against Mycobacterium tuberculosis H37Ra ATCC 25177 active stage infected in human THP1 cells measured on day 8 by nitrate reductase assay; assay type: functional, THP-1; details: ATCC 25177, 192 h
[4] = Cytotoxicity against human MCF7 cells by MTT assay; assay type: toxicity, cell-based
[5] = Selectivity index, ratio of GI50 for human HCT116 cells to MIC90 for Mycobacterium bovis BCG ATCC 35743 active stage; assay type: toxicity, cell-based, HCT-116; details: read-out: Selectivity Index; in short: as §1
[6] = test system: Bacillus subtilis; experiment: Antibacterial activity against Bacillus subtilis; assay type: functional
[7] = test system: Bacillus subtilis; experiment: Growth inhibition of Bacillus subtilis at 10 ug/ml; assay type: functional; details: read-out: GI
[8] = Selectivity index, ratio of GI50 for human THP1 cells to MIC90 for Mycobacterium tuberculosis H37Ra ATCC 25177 dormant stage; assay type: toxicity, cell-based, THP-1; details: read-out: Selectivity Index
In short: (§2)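 Cytotoxicity was measured on human MCF-7, HCT116 and THP-1 cells by MTT assay, with paclitaxel as reference. The selectivity index is GI50 for the given cell line divided by MIC90 for the given mycobacterial strain and stage.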

[9] = test system: Staphylococcus aureus; experiment: Growth inhibition of Staphylococcus aureus at 3 ug/ml; assay type: functional; details: read-out: GI
In short: (§3)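 Screened against Gram-negative E. coli and P. aeruginosa and Gram-positive S. aureus and B. subtilis. Compound was tested at 3 µg/ml, and the read-out is percent growth inhibition.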

[10] = test system: Pseudomonas aeruginosa; experiment: Growth inhibition of Pseudomonas aeruginosa at 10 ug/ml; assay type: functional; details: read-out: GI
[11] = Selectivity index, ratio of GI50 for human HCT116 cells to MIC90 for Mycobacterium tuberculosis H37Ra ATCC 25177 dormant stage; assay type: toxicity, cell-based, HCT-116; details: read-out: Selectivity Index; in short: as §2
[12] = Cytotoxicity against human HCT116 cells by MTT assay; assay type: toxicity, cell-based, HCT-116
[13] = test system: Pseudomonas aeruginosa; experiment: Growth inhibition of Pseudomonas aeruginosa at 30 ug/ml; assay type: functional; details: read-out: GI
[14] = test system: Escherichia coli; experiment: Growth inhibition of Escherichia coli at 30 ug/ml; assay type: functional; details: read-out: GI
[15] = Antitubercular activity against Mycobacterium bovis BCG ATCC 35743 active stage measured on day 8 by nitrate reductase based two-fold dilution assay; assay type: functional, Mycobacterium bovis BCG str. ATCC 35743; details: Mycobacterium tuberculosis variant bovis BCG, ATCC 35743, 192 h
[16] = Selectivity index, ratio of GI50 for human HCT116 cells to MIC90 for Mycobacterium tuberculosis H37Ra ATCC 25177 active stage; assay type: toxicity, cell-based, HCT-116; details: read-out: Selectivity Index; in short: as §1
[17] = test system: Escherichia coli; experiment: Growth inhibition of Escherichia coli at 3 ug/ml; assay type: functional; details: read-out: GI; in short: as §3
[18] = test system: Bacillus subtilis; experiment: Growth inhibition of Bacillus subtilis at 30 ug/ml; assay type: functional; details: read-out: GI
[19] = Antitubercular activity against Mycobacterium tuberculosis H37Ra ATCC 25177 dormant stage measured on day 12 by XTT reduction menadione based two-fold dilution assay; assay type: functional; details: ATCC 25177, 288 h
In short: (§4)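 M. tuberculosis H37Ra ATCC 25177 was exposed to 0.7–100 μg/mL in two-fold steps (0.7, 1.5, 3.1 … 100). Active stage was read after 8 days and dormant stage after 12 days of incubation. Inhibition was read by XTT reduction menadione assay (XRMA), absorbance 470 nm. MIC90 is the concentration giving ≥90% inhibition (µg/mL).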

[20] = test system: Escherichia coli; experiment: Antibacterial activity against Escherichia coli; assay type: functional
[21] = Selectivity index, ratio of GI50 for human HCT116 cells to MIC90 for Mycobacterium bovis BCG ATCC 35743 dormant stage; assay type: toxicity, cell-based, HCT-116; details: read-out: Selectivity Index; in short: as §2
[22] = Cytotoxicity against human THP1 cells by MTT assay; assay type: toxicity, cell-based, THP-1
[23] = test system: Pseudomonas aeruginosa; experiment: Antibacterial activity against Pseudomonas aeruginosa; assay type: functional
[24] = Antitubercular activity against Mycobacterium tuberculosis H37Ra ATCC 25177 active stage measured on day 8 by XTT reduction menadione based two-fold dilution assay; assay type: functional; details: ATCC 25177, 192 h; in short: as §4
[25] = test system: Pseudomonas aeruginosa; experiment: Growth inhibition of Pseudomonas aeruginosa at 3 ug/ml; assay type: functional; details: read-out: GI; in short: as §3
[26] = test system: Staphylococcus aureus; experiment: Growth inhibition of Staphylococcus aureus at 30 ug/ml; assay type: functional; details: read-out: GI
[27] = Selectivity index, ratio of GI50 for human THP1 cells to MIC90 for Mycobacterium bovis BCG ATCC 35743 dormant stage; assay type: toxicity, cell-based, THP-1; details: read-out: Selectivity Index; in short: as §2
[28] = test system: Staphylococcus aureus; experiment: Antibacterial activity against Staphylococcus aureus; assay type: functional
[29] = test system: Escherichia coli; experiment: Growth inhibition of Escherichia coli at 10 ug/ml; assay type: functional; details: read-out: GI
[30] = test system: Staphylococcus aureus; experiment: Growth inhibition of Staphylococcus aureus at 10 ug/ml; assay type: functional; details: read-out: GI
[31] = Antitubercular activity against Mycobacterium bovis BCG ATCC 35743 dormant stage measured on day 12 by nitrate reductase based two-fold dilution assay; assay type: functional, Mycobacterium bovis BCG str. ATCC 35743; details: Mycobacterium tuberculosis variant bovis BCG, ATCC 35743, 288 h
[32] = Selectivity index, ratio of GI50 for human THP1 cells to MIC90 for Mycobacterium tuberculosis H37Ra ATCC 25177 active stage; assay type: toxicity, cell-based, THP-1; details: read-out: Selectivity Index; in short: as §1
[33] = test system: Bacillus subtilis; experiment: Growth inhibition of Bacillus subtilis at 3 ug/ml; assay type: functional; details: read-out: GI; in short: as §3
[34] = Selectivity index, ratio of GI50 for human MCF7 cells to MIC90 for Mycobacterium tuberculosis H37Ra ATCC 25177 active stage; assay type: toxicity, cell-based; details: read-out: Selectivity Index; in short: as §1
[35] = Selectivity index, ratio of GI50 for human MCF7 cells to MIC90 for Mycobacterium bovis BCG ATCC 35743 dormant stage; assay type: toxicity, cell-based; details: read-out: Selectivity Index; in short: as §2
[36] = Selectivity index, ratio of GI50 for human MCF7 cells to MIC90 for Mycobacterium bovis BCG ATCC 35743 active stage; assay type: toxicity, cell-based; details: read-out: Selectivity Index; in short: as §1
[37] = Selectivity index, ratio of GI50 for human MCF7 cells to MIC90 for Mycobacterium tuberculosis H37Ra ATCC 25177 dormant stage; assay type: toxicity, cell-based; details: read-out: Selectivity Index; in short: as §2

**Q.** For `COc1ccc(-c2csc(N/N=C(\C)c3sc(-c4ccccc4)nc3C)n2)cc1`, which selectivity ratio [1] is on record?
**A.** The selectivity ratio was 7.

**Q.** And the MIC90 [2]?
**A.** The MIC90 was 9.38 µg/mL (≈ 22.3 µM).

**Q.** And the MIC90 [3]?
**A.** Its MIC90 is 12.3 µg/mL (≈ 29.3 µM).

**Q.** And the GI50 ([4]; MCF7 cells)?
**A.** The GI50 was greater than 100 µg/mL.

**Q.** What about the GI90 ([4]; mcf7) of the same molecule?
**A.** Its GI90 is greater than 100 µg/mL.

**Q.** What about the selectivity ratio [5] of the same molecule?
**A.** Its selectivity ratio is 7.

**Q.** And the MIC [6]?
**A.** The MIC was greater than 30 µg/mL.

**Q.** What about the inhibition of growth at 10 µg/mL [7] of the same molecule?
**A.** The inhibition of growth at 10 µg/mL was 66.8%.

**Q.** What about the selectivity ratio [8] of the same molecule?
**A.** The selectivity ratio was 14.

**Q.** And the inhibition of growth at 3 µg/mL [9]?
**A.** The inhibition of growth at 3 µg/mL was 48.8%.

**Q.** What about the inhibition of growth at 10 µg/mL [10] of the same molecule?
**A.** The inhibition of growth at 10 µg/mL was 69.9%.

**Q.** And the selectivity ratio [11]?
**A.** The selectivity ratio was 14.

**Q.** What about the GI50 ([12]; HCT116 cells) of the same molecule?
**A.** Its GI50 is greater than 100 µg/mL.

**Q.** And the GI90 ([12]; hct-116)?
**A.** The GI90 was greater than 100 µg/mL.

**Q.** And the inhibition of growth at 30 µg/mL [13]?
**A.** The inhibition of growth at 30 µg/mL was 85%.

**Q.** What about the inhibition of growth at 30 µg/mL [14] of the same molecule?
**A.** The inhibition of growth at 30 µg/mL was 84.6%.

**Q.** What about the IC50 [15] of the same molecule?
**A.** Its IC50 is 2.43 µg/mL (≈ 5.78 µM).

**Q.** What about the MIC90 [15] of the same molecule?
**A.** The MIC90 was 13.5 µg/mL (≈ 32.1 µM).

**Q.** And the selectivity ratio [16]?
**A.** The selectivity ratio was 15.

**Q.** And the inhibition of growth at 3 µg/mL [17]?
**A.** The inhibition of growth at 3 µg/mL was 52.1%.

**Q.** And the inhibition of growth at 30 µg/mL [18]?
**A.** Its inhibition of growth at 30 µg/mL is 82.5%.

**Q.** And the IC50 [19]?
**A.** The IC50 was 0.075 µg/mL (≈ 0.178 µM).

**Q.** What about the MIC90 [19] of the same molecule?
**A.** Its MIC90 is 7.15 µg/mL (≈ 17 µM).

**Q.** What about the MIC [20] of the same molecule?
**A.** Its MIC is greater than 30 µg/mL.

**Q.** What about the selectivity ratio [21] of the same molecule?
**A.** The selectivity ratio was 7.

**Q.** What about the GI50 ([22]; THP1 cells) of the same molecule?
**A.** Its GI50 is greater than 100 µg/mL.

**Q.** And the GI90 ([22]; thp-1)?
**A.** The GI90 was greater than 100 µg/mL.

**Q.** And the MIC [23]?
**A.** Its MIC is greater than 30 µg/mL.

**Q.** And the IC50 [24]?
**A.** The IC50 was 0.078 µg/mL (≈ 0.185 µM).

**Q.** And the MIC90 [24]?
**A.** Its MIC90 is 6.87 µg/mL (≈ 16.3 µM).

**Q.** And the inhibition of growth at 3 µg/mL [25]?
**A.** Its inhibition of growth at 3 µg/mL is 48.7%.

**Q.** What about the inhibition of growth at 30 µg/mL [26] of the same molecule?
**A.** Its inhibition of growth at 30 µg/mL is 83.7%.

**Q.** What about the selectivity ratio [27] of the same molecule?
**A.** Its selectivity ratio is 7.

**Q.** What about the MIC [28] of the same molecule?
**A.** Its MIC is greater than 30 µg/mL.

**Q.** What about the inhibition of growth at 10 µg/mL [29] of the same molecule?
**A.** The inhibition of growth at 10 µg/mL was 71.1%.

**Q.** What about the inhibition of growth at 10 µg/mL [30] of the same molecule?
**A.** Its inhibition of growth at 10 µg/mL is 69.2%.

**Q.** And the IC50 [31]?
**A.** The IC50 was 2.82 µg/mL (≈ 6.71 µM).

**Q.** And the MIC90 [31]?
**A.** Its MIC90 is 14 µg/mL (≈ 33.3 µM).

**Q.** What about the selectivity ratio [32] of the same molecule?
**A.** The selectivity ratio was 15.

**Q.** And the inhibition of growth at 3 µg/mL [33]?
**A.** Its inhibition of growth at 3 µg/mL is 44.9%.

**Q.** What about the selectivity ratio [34] of the same molecule?
**A.** Its selectivity ratio is 15.

**Q.** What about the selectivity ratio [35] of the same molecule?
**A.** The selectivity ratio was 7.

**Q.** And the selectivity ratio [36]?
**A.** The selectivity ratio was 7.

**Q.** And the selectivity ratio [37]?
**A.** Its selectivity ratio is 14.

From ChEMBL document CHEMBL3872252, “New bithiazolyl hydrazones: Novel synthesis, characterization and antitubercular evaluation” (Bioorg Med Chem Lett, 2017)
